Where a name gives a salt, the structure may show the parent alone. Active and inactive are the calls of the source. No cut-off for these calls is given here.
Key:
[1] = target: NACHT, LRR and PYD domains-containing protein 3 (Homo sapiens) (UniProt Q96P20); assay: Inhibition of recombinant human NLRP3 ATPase assessed as hydrolysis of ATP at 50 uM preincubated for 15 mins followed by addition of ATP measured after 40 mins by ADP-Glo assay
Procedure, shortened: (§1)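 Human recombinant NLRP3 (0.105 µg) in 20 mM Tris-HCl pH 7.8, 133 mM NaCl, 20 mM MgCl2, 3 mM KCl, 0.56 mM EDTA, 0.5% DMSO. Compound (100 or 50 µM) was preincubated 15 min at 37 °C, then ATP (250 µM) was added for 40 min at 37 °C. ADP was read by ADP-Glo luminescence. Result is % inhibition vs vehicle; mean ± SEM, ≥3 experiments.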

[2] = target: NACHT, LRR and PYD domains-containing protein 3 (Homo sapiens) (UniProt Q96P20); assay: Inhibition of recombinant human NLRP3 ATPase assessed as hydrolysis of ATP at 100 uM preincubated for 15 mins followed by addition of ATP measured after 40 mins by ADP-Glo assay; procedure, shortened: as §1
[3] = Cysteamine reactivity of the compound in PBS assessed as second order rate constant for free cysteamine release at 250 uM and pH 7.4 after 90 mins by DTNB reagent based RP-UHPLC analysis
Procedure, shortened: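 Compound (250 µM) was mixed with equimolar cysteamine in pH 7.4 PBS containing 12.5% CH3CN at 37 °C. Free cysteamine was tracked with DTNB at several time points over 90 min. Second-order k2 came from 1/[CAM] = 1/[CAM]0 + kt, using 3–10 points per plot; mean ± SEM of ≥3 experiments.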

[4] = Cytotoxicity against human THP1 cells assessed as cell viability at 100 uM after 72 hrs by MTT assay; assay type: cell-based; details: THP-1 cells, read-out: Activity
Procedure, shortened: (§2)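 Human THP-1 cells were exposed to 0.1–100 µM for 72 h, and viability was read by MTT. TC50 is the concentration that cuts viability by 50%; percent viable cells at 100 µM is also reported. Mean ± SEM of ≥3 experiments.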

[5] = Cytotoxicity against human THP1 cells assessed as reduction in cell viability after 72 hrs by MTT assay; assay type: cell-based; details: THP-1 cells, read-out: TC50; procedure, shortened: as §2
[6] = target: NACHT, LRR and PYD domains-containing protein 3 (Homo sapiens) (UniProt Q96P20); assay: Inhibition of NLRP3 in PMA-differentiated and LPS-primed human THP1 cells assessed as decrease in ATP-induced pyroptosis measured as LDH activity at 10 uM preincubated for 1 hr followed by ATP addition measured after 1 hr by colorimetric assay relative to control
Procedure, shortened: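 THP-1 cells were PMA-differentiated and LPS-primed, then pretreated with vehicle or compound (10 µM, 1 h). Pyroptosis was triggered with ATP (5 mM). LDH in supernatant was measured colorimetrically 1 h after ATP and expressed as percent decrease versus vehicle, mean ± SEM of ≥3 experiments.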

[7] = target: NACHT, LRR and PYD domains-containing protein 3 (Homo sapiens) (UniProt Q96P20); assay: Inhibition of recombinant human NLRP3 ATPase assessed as hydrolysis of ATP preincubated for 15 mins followed by addition of ATP measured after 40 mins by ADP-Glo assay; procedure, shortened: as §1
serum albumin = serum albumin (Homo sapiens, UniProt P02768); assay: Binding affinity to human serum albumin after 5 mins by RP-UHPLC analysis; assay type: ADME; details: read-out: PB (converted)
[8] = target: NACHT, LRR and PYD domains-containing protein 3 (Mus musculus) (UniProt Q8R4B8); assay: Inhibition of NLRP3 inflammasome in LPS-primed C57BL/6 mouse bone marrow derived macrophages assessed as reduction in ATP-induced IL-1beta production at 1 to 100 uM preincubated for 1 hr followed by stimulation with ATP measured after 30 mins by ELISA
Procedure, shortened: (§3)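 C57BL/6 bone marrow macrophages, differentiated with 20% L-cell medium, were primed with LPS (1 µg/mL, 3 h). They were then exposed to compound or vehicle for 1 h and stimulated with ATP (5 mM, 30 min). IL-1β released into the medium was measured by ELISA.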

[9] = target: NACHT, LRR and PYD domains-containing protein 3 (Mus musculus) (UniProt Q8R4B8); assay: Inhibition of NLRP3 inflammasome in LPS-primed C57BL/6 mouse bone marrow derived macrophages assessed as reduction in ATP-induced pyroptosis at 1 to 100 uM preincubated for 1 hr followed by stimulation with ATP measured after 30 mins by LDH release assay
Procedure, shortened: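 LPS-primed (1 µg/mL, 3 h) C57BL/6 bone marrow macrophages were treated with compound or vehicle for 1 h, then given ATP (5 mM, 30 min). LDH in the medium was measured and expressed as percent of total cellular LDH.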

[10] = target: NACHT, LRR and PYD domains-containing protein 3 (Mus musculus) (UniProt Q8R4B8); assay: Inhibition of NLRP3 inflammasome in LPS-primed C57BL/6 mouse bone marrow derived macrophages assessed as reduction in nigericin-induced pyroptosis at 1 to 100 uM preincubated for 1 hr followed by stimulation with ATP measured after 30 mins by LDH release assay
Procedure, shortened: (§4)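 Bone marrow macrophages from C57BL/6 mice, differentiated with 20% L-cell medium, primed with LPS (1 µg/mL, 3 h). Test agent or vehicle was added for 1 h, then ATP (5 mM, 30 min) or nigericin (10 µM, 30 min). IL-1β in the medium was measured by ELISA. LDH in the medium was measured colorimetrically as % of total cellular LDH.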

[11] = target: NACHT, LRR and PYD domains-containing protein 3 (Mus musculus) (UniProt Q8R4B8); assay: Inhibition of NLRP3 inflammasome in LPS-primed C57BL/6 mouse bone marrow derived macrophages assessed as reduction in nigericin-induced IL-1beta production at 1 to 100 uM preincubated for 1 hr followed by stimulation with nigericin measured after 30 mins by ELISA; procedure, shortened: as §4
[12] = target: NACHT, LRR and PYD domains-containing protein 3 (Mus musculus) (UniProt Q8R4B8); assay: Inhibition of NLRP3 inflammasome in LPS-primed C57BL/6 mouse bone marrow derived macrophages assessed as reduction in ATP-induced pyroptosis at 10 to 100 uM preincubated for 1 hr followed by stimulation with ATP measured after 30 mins by LDH release assay; procedure, shortened: as §4
[13] = target: NACHT, LRR and PYD domains-containing protein 3 (Mus musculus) (UniProt Q8R4B8); assay: Inhibition of NLRP3 inflammasome in LPS-primed C57BL/6 mouse bone marrow derived macrophages assessed as reduction in nigericin-induced pyroptosis at 10 to 100 uM preincubated for 1 hr followed by […] measured after 30 mins by LDH release assay; procedure, shortened: as §4
[14] = target: NACHT, LRR and PYD domains-containing protein 3 (Mus musculus) (UniProt Q8R4B8); assay: Inhibition of NLRP3 inflammasome in LPS-primed C57BL/6 mouse bone marrow derived macrophages assessed as reduction in nigericin-induced IL-1beta production at 10 to 100 uM preincubated for 1 hr followed by stimulation with nigericin measured after 30 mins by ELISA; procedure, shortened: as §4
[15] = target: NACHT, LRR and PYD domains-containing protein 3 (Mus musculus) (UniProt Q8R4B8); assay: Inhibition of NLRP3 inflammasome in LPS-primed C57BL/6 mouse bone marrow derived macrophages assessed as reduction in ATP-induced IL-1beta production at 10 to 100 uM preincubated for 1 hr followed by stimulation with ATP measured after 30 mins by ELISA; procedure, shortened: as §3
[16] = target: NACHT, LRR and PYD domains-containing protein 3 (Homo sapiens) (UniProt Q96P20); assay: Irreversible inhibition of His-FLAG- tagged NLRP3-ATPase (unknown origin) at 100 uM preincubated for 55 mins followed by ATP addition measured after 40 mins by ADP-Glo assay
Procedure, shortened: (§5)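 His-FLAG NLRP3 (105 ng/well) captured on anti-FLAG-coated, BSA-blocked wells for 3 h at 4 °C. Compound (100 µM final, 2% DMSO) preincubated 55 min at 37 °C. Wells were washed three times (or not washed), then ATP (250 µM) was added for 40 min at 37 °C. ADP was read by ADP-Glo. Equal protein loading was checked by anti-His ELISA.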

[17] = target: NACHT, LRR and PYD domains-containing protein 3 (Homo sapiens) (UniProt Q96P20); assay: Irreversible inhibition of His-FLAG- tagged NLRP3-ATPase (unknown origin) at 100 uM preincubated for 55 mins followed by compound wash-out and ATP addition measured after 40 mins by ADP-Glo assay; procedure, shortened: as §5
[18] = Metabolic stability in Sprague-Dawley rat liver microsomes at 100 uM after 2 hrs in presence of NADPH-generating system by UHPLC-MS analysis; assay type: ADME, microsome; details: read-out: Stability
Procedure, shortened: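 Rat liver microsomes (0.5 mg protein/mL) in 100 mM phosphate buffer pH 7.4 with NADPH-generating system, compound 100 µM final (≤2% DMSO), 37 °C, shaking, up to 120 min. Samples were taken at 0, 15, 30, 60 and 120 min and quenched with acetonitrile on ice. Analysis by UHPLC-MS; runs were also done without NADPH system. ≥3 independent repeats.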

Liver = assay: Drug level in Sprague-Dawley rat liver microsomes treated with INF39 at 100 uM up to 2 hrs by UHPLC-MS analysis; assay type: ADME, microsome

NACHT, LRR and PYD domains-containing protein 3 (Homo sapiens), sequence (Q96P20 whole entry, the tested form may be a part): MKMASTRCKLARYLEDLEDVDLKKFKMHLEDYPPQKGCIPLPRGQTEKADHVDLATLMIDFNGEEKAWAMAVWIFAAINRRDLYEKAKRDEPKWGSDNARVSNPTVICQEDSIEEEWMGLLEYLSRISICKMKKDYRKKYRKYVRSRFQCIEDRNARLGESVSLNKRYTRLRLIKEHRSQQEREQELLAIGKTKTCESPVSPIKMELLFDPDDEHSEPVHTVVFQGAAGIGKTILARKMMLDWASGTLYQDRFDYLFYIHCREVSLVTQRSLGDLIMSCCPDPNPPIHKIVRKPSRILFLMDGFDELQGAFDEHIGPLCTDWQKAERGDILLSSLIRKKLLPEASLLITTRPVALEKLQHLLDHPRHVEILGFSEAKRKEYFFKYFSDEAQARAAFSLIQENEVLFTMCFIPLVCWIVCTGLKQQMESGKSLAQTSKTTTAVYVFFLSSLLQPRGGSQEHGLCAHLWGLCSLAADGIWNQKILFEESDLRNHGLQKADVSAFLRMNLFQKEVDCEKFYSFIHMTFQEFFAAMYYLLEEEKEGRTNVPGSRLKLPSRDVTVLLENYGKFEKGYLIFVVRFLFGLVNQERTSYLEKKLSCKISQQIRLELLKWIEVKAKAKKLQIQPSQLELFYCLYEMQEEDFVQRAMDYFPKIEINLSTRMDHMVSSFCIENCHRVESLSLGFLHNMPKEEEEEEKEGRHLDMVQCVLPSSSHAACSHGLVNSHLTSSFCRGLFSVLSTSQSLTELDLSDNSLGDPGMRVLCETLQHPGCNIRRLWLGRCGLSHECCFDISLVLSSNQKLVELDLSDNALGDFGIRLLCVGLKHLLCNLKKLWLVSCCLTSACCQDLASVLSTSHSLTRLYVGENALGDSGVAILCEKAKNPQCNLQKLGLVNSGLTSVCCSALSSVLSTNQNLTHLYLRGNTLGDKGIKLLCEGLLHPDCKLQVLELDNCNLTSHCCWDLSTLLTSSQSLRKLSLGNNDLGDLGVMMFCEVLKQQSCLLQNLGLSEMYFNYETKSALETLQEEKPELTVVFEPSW
NACHT, LRR and PYD domains-containing protein 3 (Mus musculus), sequence (Q8R4B8 whole entry, the tested form may be a part): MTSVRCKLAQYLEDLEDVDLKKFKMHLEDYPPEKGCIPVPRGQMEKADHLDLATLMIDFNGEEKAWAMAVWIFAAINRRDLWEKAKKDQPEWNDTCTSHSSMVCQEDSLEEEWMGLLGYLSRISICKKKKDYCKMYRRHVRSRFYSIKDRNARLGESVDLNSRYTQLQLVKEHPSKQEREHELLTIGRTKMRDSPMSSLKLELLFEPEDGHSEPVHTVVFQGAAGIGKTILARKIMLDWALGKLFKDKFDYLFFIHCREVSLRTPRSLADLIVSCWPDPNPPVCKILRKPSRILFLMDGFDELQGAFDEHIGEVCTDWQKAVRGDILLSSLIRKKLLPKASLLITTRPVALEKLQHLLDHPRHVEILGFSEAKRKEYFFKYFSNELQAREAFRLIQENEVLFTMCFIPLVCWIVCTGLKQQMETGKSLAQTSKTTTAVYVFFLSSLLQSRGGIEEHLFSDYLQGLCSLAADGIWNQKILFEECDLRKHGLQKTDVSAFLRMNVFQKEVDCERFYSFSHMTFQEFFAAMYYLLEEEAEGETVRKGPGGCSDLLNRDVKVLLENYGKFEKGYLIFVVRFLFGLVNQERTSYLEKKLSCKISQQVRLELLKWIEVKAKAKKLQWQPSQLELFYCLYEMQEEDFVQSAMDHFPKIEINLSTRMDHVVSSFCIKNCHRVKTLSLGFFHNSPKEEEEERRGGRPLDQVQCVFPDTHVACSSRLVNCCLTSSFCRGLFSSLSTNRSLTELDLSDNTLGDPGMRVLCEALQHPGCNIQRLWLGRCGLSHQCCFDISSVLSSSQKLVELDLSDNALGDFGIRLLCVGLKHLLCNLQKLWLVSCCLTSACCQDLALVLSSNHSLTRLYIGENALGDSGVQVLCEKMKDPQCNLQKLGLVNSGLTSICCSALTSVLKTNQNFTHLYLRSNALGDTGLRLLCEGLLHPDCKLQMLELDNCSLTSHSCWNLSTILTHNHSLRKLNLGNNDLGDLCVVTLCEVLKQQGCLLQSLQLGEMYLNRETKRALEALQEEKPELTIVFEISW
serum albumin, sequence (P02768 whole entry, the tested form may be a part): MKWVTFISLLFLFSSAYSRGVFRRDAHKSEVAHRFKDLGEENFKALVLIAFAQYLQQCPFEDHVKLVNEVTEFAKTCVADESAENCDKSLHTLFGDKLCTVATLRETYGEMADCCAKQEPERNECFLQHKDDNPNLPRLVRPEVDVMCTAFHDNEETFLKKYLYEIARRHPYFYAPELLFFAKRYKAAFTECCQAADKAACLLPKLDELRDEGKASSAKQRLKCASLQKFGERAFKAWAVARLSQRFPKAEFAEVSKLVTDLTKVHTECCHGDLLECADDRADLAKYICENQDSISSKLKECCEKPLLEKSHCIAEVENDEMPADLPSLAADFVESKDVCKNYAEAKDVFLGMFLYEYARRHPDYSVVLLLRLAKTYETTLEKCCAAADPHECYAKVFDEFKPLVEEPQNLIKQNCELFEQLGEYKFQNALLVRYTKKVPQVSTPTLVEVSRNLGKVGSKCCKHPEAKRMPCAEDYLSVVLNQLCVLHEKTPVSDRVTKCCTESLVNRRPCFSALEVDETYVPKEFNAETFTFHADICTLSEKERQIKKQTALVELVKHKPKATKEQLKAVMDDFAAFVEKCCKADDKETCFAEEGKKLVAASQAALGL

With `CC(Cc1ccccc1Cl)C(=O)O` (configuration not stated) the inhibition [1] was “inactive”, the inhibition [2] was 15% and the Drug metabolism [3] was “Metabolite not detected”. The viability at 72 h, 100 µM [4] was 98.7%, the CC50 at 72 h [5] was > 100 µM and the inhibition [6] was 5.2%.

In the case of `C=C(C(=O)O)C(O)c1ccccc1Cl` (configuration not stated), the inhibition [1] is reported as 21%, the inhibition [2] is reported as 69% and the Drug metabolism [3] is reported as “Metabolite not detected”. The viability at 72 h, 100 µM [4] was 80.7%, the inhibition [7] was “Dose-dependent effect” and the CC50 at 72 h [5] was > 100 µM.

Work on `C=C(C(=O)OCC)C(O)c1ccc(Cl)cc1Cl` (configuration not stated) yielded an inhibition [1] of 19%, an inhibition [2] of 35% and a K [3] of 1.34 M⁻¹ s⁻¹. For the same compound, the inhibition [7] was “Dose-dependent effect”, the CC50 at 72 h [5] was 68.3 µM and the inhibition [6] was 74.4%.

With `C=C(C(=O)OCC)C(OCCC(=O)OCC)c1ccccc1Cl` (configuration not stated) the inhibition [1] was 27%, the inhibition [2] was 56% and the K [3] was 0.734 M⁻¹ s⁻¹. The viability at 72 h, 100 µM [4] was 95.7%, the inhibition [7] was “Dose-dependent effect” and the CC50 at 72 h [5] was > 100 µM.

In the case of `C=C(C(=O)OCC)C(OC(C)=O)c1ccccc1Cl` (configuration not stated), the K [3] is reported as 56.2 M⁻¹ s⁻¹ and the CC50 at 72 h [5] is reported as 33.3 µM.

`C=C(C(=O)OCC)C(O)c1ccccc1Cl` (configuration not stated) gave an inhibition [1] of 32%, an inhibition [2] of 72% and a fraction unbound at 5 min (serum albumin) of 0.35. The K [3] was 0.824 M⁻¹ s⁻¹, the inhibition [7] was “Dose-dependent effect” and the CC50 at 72 h [5] was 65 µM. The inhibition [6] was 80.9%.

For `COC(=O)/C=C/C(=O)OC` [DIMETHYL FUMARATE], the inhibition [1] was “inactive”, the inhibition [2] was “inactive” and the K [3] was 39 M⁻¹ s⁻¹. For the same compound, the inhibition [8] was “Active”, the inhibition [9] was “Active” and the inhibition [10] was “Active”. For the same compound, the inhibition [11] was “Active”, the CC50 at 72 h [5] was 95.5 µM and the inhibition [6] was 65.2%.

Work on `C=C(C(=O)OCC)C(OC)c1ccccc1Cl` (configuration not stated) yielded an inhibition [1] of 24%, an inhibition [2] of 60% and a K [3] of 1.6 M⁻¹ s⁻¹. For the same compound, the viability at 72 h, 100 µM [4] was 78.1%, the inhibition [7] was “Dose-dependent effect” and the CC50 at 72 h [5] was > 100 µM. It also gave an inhibition [6] of 37.2%.

With `Cc1ccc(S(=O)(=O)/C=C/C#N)cc1` the inhibition [12] was “Active”, the inhibition [13] was “Active” and the inhibition [14] was “Active”. For the same compound, the inhibition [15] was “Active” and the CC50 at 72 h [5] was 1.5 µM.

With `CCOC(=O)C1=CCOC1c1ccccc1Cl` (configuration not stated) the K [3] was 8.18 M⁻¹ s⁻¹ and the inhibition [7] was “Dose-dependent effect”.

For `O=[N+]([O-])/C=C/c1ccc2c(c1)OCO2`, the K [3] was 2.5 M⁻¹ s⁻¹ and the CC50 at 72 h [5] was 3.2 µM.

For `CCOC(=O)C(C)Cc1ccccc1Cl` (configuration not stated), the inhibition [1] was “inactive”, the inhibition [2] was 12% and the Drug metabolism [3] was “Metabolite not detected”. The inhibition [16] was 10%, the viability at 72 h, 100 µM [4] was 86.1% and the inhibition [7] was “Dose-dependent effect”. The inhibition [17] was “inactive”, the CC50 at 72 h [5] was > 100 µM and the inhibition [6] was 3.8%.

In the case of `C=C(Cc1ccccc1Cl)C(=O)O`, the inhibition [1] is reported as 22%, the inhibition [2] is reported as 44% and the Drug metabolism [3] is reported as “Metabolite not detected”. For the same compound, the viability at 72 h, 100 µM [4] was 102%, the inhibition [7] was “Dose-dependent effect” and the remaining at 2 h, 100 µM [18] was > 99%. The CC50 at 72 h [5] was > 100 µM, the inhibition [6] was 35.8% and the Drug metabolism (Liver) was “Metabolite_Detected”.

In the case of `C=C(C(=O)O)C(O)c1ccc(Cl)cc1Cl` (configuration not stated), the inhibition [1] is reported as 11%, the inhibition [2] is reported as 43% and the Drug metabolism [3] is reported as “Metabolite not detected”. For the same compound, the viability at 72 h, 100 µM [4] was 88.1%, the inhibition [7] was “Dose-dependent effect” and the CC50 at 72 h [5] was > 100 µM. The inhibition [6] was 40.2%.

`C=C(C(=O)OCC)C(OCCC(=O)OCC)c1ccc(Cl)cc1Cl` (configuration not stated) gave an inhibition [1] of 10%, a K [3] of 0.292 M⁻¹ s⁻¹ and a viability at 72 h, 100 µM [4] of 87.7%. For the same compound, the CC50 at 72 h [5] was > 100 µM.

Source: ChEMBL document CHEMBL4014309, “Development of an Acrylate Derivative Targeting the NLRP3 Inflammasome for the Treatment of Inflammatory Bowel Disease” (J Med Chem, 2017)
